Assay outcomes from PubChem.
Yeast growth inh: growth inhibitors of yeast BB579 in restrictive medium, primary screen, yeast lifespan-shortening project, S. cerevisiae; hit rate 0.51% among 140,000; AID 804, 2007; inhibition, % at 10 µM; OD615, 48 h;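 active = inhibition above a set limit, 3 SD over the mean compound inhibition, cut at about 44% in these data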
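test system = yeast BB579 (DeaD) | buffer or medium = restrictive CSMM-D medium | doses = single compound dose of 10 µM, 0.25% DMSO final | times = 4 h preincubation and 48 h exposure at 30 °C | technique = culture absorbance at 615 nm | benchmarks = amphotericin B 10 µg/mL, positive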
Measles CPE: compounds protecting cells from measles virus cytopathic effect, primary screen, measles RdRp inhibitor project, single point, MLSMR library, absorbance | Measles virus-infected cells, CPE protection | protection (pct of control), % at 4 µM | hit rate 1.5% among 140,000 | AID 841, 2007; in the data active = protection mostly above about 24%, no sharp cut-off; inactive = mostly below about 26%
sEH inhibitor: soluble epoxide hydrolase inhibitors, primary screen, biochemical, human sEH | Bifunctional epoxide hydrolase 2 (Homo sapiens), P34913 | recombinant human sEH enzymatic activity assay | hit rate 0.34% among 91,000 | inhibition, % at 2 µM | AID 707, 2007; in the data active = inhibition above about 80%
Target sequence (P34913 whole entry, looked up): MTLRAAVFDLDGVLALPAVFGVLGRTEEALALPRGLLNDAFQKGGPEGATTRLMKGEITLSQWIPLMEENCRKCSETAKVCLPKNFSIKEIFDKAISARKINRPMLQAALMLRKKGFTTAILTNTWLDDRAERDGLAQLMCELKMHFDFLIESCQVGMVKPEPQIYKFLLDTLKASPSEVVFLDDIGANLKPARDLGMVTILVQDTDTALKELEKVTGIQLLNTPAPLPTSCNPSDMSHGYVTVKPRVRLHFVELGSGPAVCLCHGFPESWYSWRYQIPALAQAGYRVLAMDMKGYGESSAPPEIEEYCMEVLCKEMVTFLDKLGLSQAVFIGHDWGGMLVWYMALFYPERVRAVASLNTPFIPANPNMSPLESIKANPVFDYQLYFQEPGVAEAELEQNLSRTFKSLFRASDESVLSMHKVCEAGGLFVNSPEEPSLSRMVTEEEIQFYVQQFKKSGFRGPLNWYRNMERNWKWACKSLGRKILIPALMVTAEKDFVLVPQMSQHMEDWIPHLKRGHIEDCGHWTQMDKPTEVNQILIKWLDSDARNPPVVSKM
Yeast lifespan up: compounds extending yeast replicative lifespan, primary screen, S. cerevisiae, OD615. inhibition of the nicotinamide effect, % at 10 µM. AID 775, 2007. hit rate 0.68% among 130,000. S. cerevisiae growth with nicotinamide; deaD strain in restrictive glucose medium;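 active = inhibition above a set limit, placed 3 SD over the median of all compounds, cut at about 26% in these data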;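 note: 0% = nicotinamide-treated wells and 100% = cells grown without nicotinamide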
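assay system = DeaD-strain S. cerevisiae | measured by = absorbance at 615 nm | probe or stimulus = nicotinamide 1.5 mM | buffer or medium = CSMM-D glucose medium, restrictive | times = 48 h at 30 °C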
sEH act: soluble epoxide hydrolase activators, primary screen, biochemical, human sEH | Bifunctional epoxide hydrolase 2 (Homo sapiens), P34913 | purified human sEH enzymatic activity, activator screen | activation, % at 2 µM | hit rate 0.04% among 91,000 | AID 717, 2007; in the data active = activation above about 37%
SDO1 yeast rescue: growth rescue of sdo1-depleted yeast, primary screen, S. cerevisiae, bone marrow failure model; S. cerevisiae sdo1-depleted JHY4D growth rescue, OD600 30 h; active compounds read high; pdr5 snq2 efflux-pump mutant strain; z-score at 10 µM; hit rate 0.21% among 140,000; AID 817, 2007;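 active = z-score above 3 at both the 24 hr and the 30 hr optical density reads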;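 note: z-score against mean and SD of all compound wells on the same plate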
sdo1 rescue conf: SDO1-depleted yeast growth rescue, concentration-response, diseases of bone marrow failure, JHY4D, OD600. shares compounds with SDO1 yeast rescue. S. cerevisiae JHY4D (SDO1-depleted) growth rescue, 30 h; active compounds read high; efflux-deficient strain, SNQ2 and PDR5 mutated. OD recovery (concentration not given with the values). hit rate 44% among 440. AID 949, 2007;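 active = yeast growth recovered at 30 hours, either rising with dose fitted slope above 0.001 or with average optical density gain above 0.07, some results past the limit were not filed as active; inactive = growth falling with dose or no effect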;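 note: gain in OD600 from 0 h to 30 h averaged across all seven doses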
* marks the source's active call; other numbers are inactive results; x = not tested or not shown; ! = not active in a repeat. Sampled rows, rich in hits. Any-hit rate of the full collection: about 3%.

SMILES	Yeast growth inh	Measles CPE	sEH inhibitor	Yeast lifespan up	sEH act	SDO1 yeast rescue	sdo1 rescue conf
Cc1cc(C(=O)OCC(=O)Nc2nc(-c3ccccc3)cs2)c(C)o1	-46	12	x	-1	x	-0.1	x
COc1cc([N+](=O)[O-])ccc1NC(=O)CCCOc1cccc(C)c1	-7	3	8	-5	-6	0.24	x
O=C(O)CC(c1cccc2ccccc12)n1cccc1 (stereo not drawn)	-28	11	7	-5	-4	0.54	x
CC(C)CNC(=O)NC1C(NC(=O)NCC(C)C)N(C)C(=O)N1C (stereo not drawn)	-11	2	-1	-19	-1	4.4*	0.073*
CCc1c(C(=O)NCc2ccc3c(c2)OCO3)[nH]c(C)c1C(C)=O	-18	26	x	-9	x	-0.23	x
O=C(Nc1ccc(S(=O)(=O)NCc2cccnc2)cc1)c1ccco1	15	20	-6	-2	6	1.8	0.023
COc1cccc(NC(=S)NNC(=O)C(C)n2nc(C)c([N+](=O)[O-])c2C)c1 (stereo not drawn)	-35	3	6	-9	-4	4*	0.063
CC1CC(C)CN(S(=O)(=O)c2ccc(NC(=S)NC(=O)c3ccccc3)cc2)C1 (stereo not drawn)	-10	7	x	0	x	0.08	x
COc1cc2c(cc1OC)CN(CC(=O)Nc1ccc(C#N)cc1)CC2	-56	3	-6	-10	7	0.98	x
COc1ccc(OCC(O)Cn2c(Nc3ccccc3)nc3c2c(=O)n(C)c(=O)n3C)cc1 (stereo not drawn)	-67	4	x	0	x	1.2	0.052*
O=C(/C=C/c1ccc(F)cc1)c1ccccc1Br	18	4	x	12	x	-1.1	x
Cc1ccc(Cn2c(Sc3nccc(C)n3)nc3c2c(=O)[nH]c(=O)n3C)cc1	-47	27	x	-7	x	1.6	0.094*
CCN1C(=O)C(O)(CC(=O)c2ccc(-n3cccc3)cc2)c2ccccc21 (stereo not drawn)	-38	24	x	1	x	3*	0.1*
O=C(NCCCn1ccnc1)c1nn2c(C(F)(F)F)cc(-c3ccc(Br)cc3)nc2c1Cl	-14	2	x	-6	x	-1.4	x
Cn1c(=O)[nH]c(=O)c2c1nc(N1CCCC1)n2CCCSc1nnnn1-c1ccccc1	-4	7	x	-3	x	2.4	0.1
CC(C)OC(=O)CSc1nnc(-c2ccccc2)n1N	-3	0	-2	-3	2	6.7*	0.044
c1csc(CN2CCOCC2)c1	-21	4	-6	-1	4	0.3	x
Cc1ccc(C)n1CCN1CCN(C(=O)c2ccco2)CC1	-31	4	-10	-13	10	3*!	0.052
CCOc1cc(C(=O)NCc2ccc(-c3nc4ccccc4o3)cc2)cc(OCC)c1OCC	-19	4	1	-9	1	1.2	0.048
CCSc1ncc(Cl)c(C(=O)Nc2sc3c(c2C(=O)NCc2cccnc2)CCCC3)n1	-28	6	9	-12	-7	1.2	0.072*
CCOc1ncccc1C(=O)OCC(=O)Nc1ccc(-c2nc3ccc(C)cc3s2)cc1	-42	4	x	-1	x	0.5	0.035
COc1cc(/C=N/OCC(=O)Nc2ccc(OC(F)F)cc2)ccc1OCc1ccccc1	-40	22	x	1	x	-0.53	x
COc1cc(C(=O)NCCOc2cc(C)cc(C)c2)c(Br)c(OC)c1OC	-23	10	-3	-9	6	0.46	x
O=c1[nH]c(C2CCCN(S(=O)(=O)c3ccc(F)cc3)C2)nc2c1nnn2Cc1ccccc1 (stereo not drawn)	-26	14	-13	-3	11	-0.01	x
COc1ccc(/C=N/NC(=O)CNC(=O)C2COc3ccccc3O2)cc1OC (stereo not drawn)	-37	5	x	-3	x	1.1	x
SMILES	Yeast growth inh	Measles CPE	sEH inhibitor	Yeast lifespan up	sEH act	SDO1 yeast rescue	sdo1 rescue conf
COc1ccc(CCNC(=O)CCC2COc3ccccc3O2)cc1OC (stereo not drawn)	-10	36	36	-10	-35	1.2	x
O=C(CC1S/C(=N/N=C/c2c[nH]c3ccc(OCc4ccccc4)cc23)NC1=O)Nc1ccccc1 (stereo not drawn)	-22	33	x	0	x	-0.13	x
CCN1CNC(=S)N(Cc2ccccc2)C1	4	3	x	-1	x	-0.33	x
COc1ccccc1NC(=O)CN(Cc1ccccc1)S(C)(=O)=O	-32	7	3	x	3	-0.05	x
CCc1ccc(/C=C2\Oc3cc(OS(C)(=O)=O)ccc3C2=O)cc1	-72	3	x	-3	x	-0.94	x
Cc1ccccc1NC(=O)CSc1ccsc1[N+](=O)[O-]	-17	2	x	0	x	-0.19	x
Cc1ccc(NC(=O)C2C(C(=O)O)C3C=CC2C32CC2)cc1 (stereo not drawn)	-4	13	-4	-9	6	-0.31	x
NS(=O)(=O)c1ccc(Cc2ncc(C(F)(F)F)cc2Cl)s1	-31	3	-3	1	0	1.5	x
Clc1ccc(-c2cn3cccnc3n2)cc1Cl	21	20	-10	-10	13	-2.7	x
COc1ccc(N2CCC(CNC(=S)Nc3cccc(OC)c3)C2)cc1 (stereo not drawn)	-6	5	x	-5	x	-1.9	x
O=C(Nc1ccc(-c2nc3ccccc3o2)cc1)c1ccc(N2C(=O)C3C4C=CC(C4)C3C2=O)cc1 (stereo not drawn)	-90	2	-3	-7	4	0.58	x
Cc1ccc(Oc2cc(C)nc(-c3ccccc3O)n2)cc1	-33	12	x	-15	x	-1.9	x
Cc1cc(C)c(-c2csc(NC(=O)COC(=O)c3ccc4c(c3)OCO4)n2)c(C)c1	-28	4	x	5	x	0.97	0.054
Cn1c(=O)c2c(ncn2CC(=O)N2CCN(c3cccc(Cl)c3)CC2)n(C)c1=O	-22	3	6	-2	-7	14*	0.049
COCCN1C(=O)C(O)=C(C(=O)c2ccco2)C1c1cccc(Oc2ccccc2)c1 (stereo not drawn)	-5	31	-1	4	-2	9*	0.076*
COc1ccc2oc(-c3ccccc3)c(C(=O)N3CCOCC3)c2c1	-25	1	-1	-19	4	-0.57	x
O=C(NCc1ccccc1)c1cccc(Br)n1	-23	44*	x	-6	x	15*	0.063
